Peptide text beside a SMILES is read from it.
What was measured:
SupT1 cells = assay: Alkaline comet assay in SupT1 cells; format: cell-based; conditions: no radiation; Tail DNA % and Olive Tail Moment
How it was run: (§1)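 Alkaline comet assay. One day after culturing, cells were pre-treated or not with peptides for 2 h, then γ-irradiated (4 Gy) or mock-irradiated. Cells were embedded in low-melting agarose. Lysis was 2 h in ice-cold 2.5 M NaCl, 100 mM EDTA, 10 mM Tris pH 10, 1% Triton X-100 and 10% DMSO. DNA was unwound 20 min at 4°C in NaOH/EDTA pH 13 and electrophoresed 45 V, 20 min. Slides were neutralised and stained with ethidium bromide. Tail DNA % and Olive tail moment were scored from random fields.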

H9 cells = assay: Alkaline comet assay in H9 cells; format: cell-based; conditions: no radiation; Tail DNA % and Olive Tail Moment
How it was run: as §1

A3G = A3G (Homo sapiens, UniProt Q9HC16); assay: Inhibition of deamination activity of purified A3G; format: biochemical
[1] = target: APOBEC3G (A3G), wild type, C-terminal His6 tag (human) (UniProt Q9HC16)
[2] = target: APOBEC3G (A3G), wild type, C-terminal His6 tag (human, UniProt Q9HC16 1-384); assay: cell-based or functional assay
APOBEC3G (A3G), wild type, C-terminal His6 tag, sequence (Q9HC16 whole entry): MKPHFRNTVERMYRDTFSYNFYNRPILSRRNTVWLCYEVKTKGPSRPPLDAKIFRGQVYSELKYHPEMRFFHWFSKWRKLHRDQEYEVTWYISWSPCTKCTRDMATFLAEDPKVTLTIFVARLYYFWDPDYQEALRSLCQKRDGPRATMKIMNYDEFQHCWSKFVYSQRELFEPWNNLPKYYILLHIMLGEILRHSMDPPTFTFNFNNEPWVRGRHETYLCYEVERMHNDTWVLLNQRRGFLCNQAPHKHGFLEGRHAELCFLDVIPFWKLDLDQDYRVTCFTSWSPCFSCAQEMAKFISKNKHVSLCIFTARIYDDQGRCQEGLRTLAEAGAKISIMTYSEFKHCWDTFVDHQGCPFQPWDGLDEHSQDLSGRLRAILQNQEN

A3G, sequence (Q9HC16 whole entry): as above
APOBEC3G (A3G), wild type, C-terminal His6 tag (human), sequence (Q9HC16 whole entry): as above

Molecule	IC50 (A3G) [µM]	IC50 of inhibition of ssDNA deamination by purified A3G [1] [µM]	further results
CC(C)C[C@H](NC(=O)[C@H](CCCNC(=N)N)NC(=O)[C@H](C)N)C(=O)N[C@@H](Cc1ccc(O)cc1)C(=O)N[C@@H](Cc1ccc(O)cc1)C(=O)N[C@@H](Cc1ccccc1)C(=O)N[C@@H](Cc1c[nH]c2ccccc12)C(=O)N[C@@H](CC(=O)O)C(=O)N[C@H](C(=O)O)[C@@H](C)O [Peptide A3F304-312] (H-ARLYYFWDT-OH)	8		DNA damage in non-irradiated SupT1 cells (comet assay) (SupT1 cells): did not induce breaks; DNA damage in non-irradiated H9 cells (comet assay) (H9 cells): did not induce breaks
CC(C)C[C@H](NC(=O)[C@@H](N)CCCNC(=N)N)C(=O)N[C@@H](Cc1ccc(O)cc1)C(=O)N[C@@H](Cc1ccc(O)cc1)C(=O)N[C@@H](Cc1ccccc1)C(=O)N[C@@H](Cc1c[nH]c2ccccc12)C(=O)N[C@@H](CC(=O)O)C(=O)O [Peptide A3F305-311] (H-RLYYFWD-OH)	1		DNA damage in non-irradiated SupT1 cells (comet assay) (SupT1 cells): did not induce breaks; DNA damage in non-irradiated H9 cells (comet assay) (H9 cells): did not induce breaks
CC(C)C[C@H](NC(=O)[C@H](Cc1ccc(O)cc1)NC(=O)[C@@H](NC(=O)[C@H](CCC(=O)O)NC(=O)[C@H](Cc1cnc[nH]1)NC(=O)[C@H](CCCNC(=N)N)NC(=O)CNC(=O)[C@H](CCCNC(=N)N)NC(=O)[C@@H](NC(=O)[C@@H](N)Cc1c[nH]c2ccccc12)C(C)C)[C@@H](C)O)C(=O)N[C@@H](CS)C(=O)N[C@@H](Cc1ccc(O)cc1)C(=O)N[C@@H](CCC(=O)O)C(=O)N[C@H](C(=O)N[C@@H](CCC(=O)O)C(=O)O)C(C)C [Peptide A3G211-225] (H-WVRGRHETYLCYEVE-OH)	10		
CSCC[C@H](NC(=O)[C@@H](N)CCCNC(=N)N)C(=O)N[C@@H](Cc1c[nH]cn1)C(=O)N[C@@H](CC(N)=O)C(=O)N[C@@H](CC(=O)O)C(=O)N[C@H](C(=O)N[C@@H](Cc1c[nH]c2ccccc12)C(=O)N[C@H](C(=O)N[C@@H](CC(C)C)C(=O)N[C@@H](CC(C)C)C(=O)N[C@@H](CC(N)=O)C(=O)N[C@@H](CCC(N)=O)C(=O)N[C@@H](CCCNC(=N)N)C(=O)N[C@@H](CCCNC(=N)N)C(=O)NCC(=O)O)C(C)C)[C@@H](C)O [Peptide A3G226-240] (H-RMHNDTWVLLNQRRG-OH)	60		
CSCC[C@H](NC(=O)[C@H](Cc1c[nH]cn1)NC(=O)[C@H](Cc1c[nH]cn1)NC(=O)[C@H](CCCCN)NC(=O)[C@@H](N)C(C)C)C(=O)N[C@@H](Cc1ccc(O)cc1)C(=O)N[C@H](C(=O)N[C@@H](CO)C(=O)NCC(=O)N[C@@H](CCCCN)C(=O)N[C@@H](C)C(=O)N[C@@H](CCCNC(=N)N)C(=O)O)C(C)C [Vif25-36]	50		
CSCC[C@H](NC(=O)[C@H](Cc1c[nH]cn1)NC(=O)[C@H](Cc1c[nH]cn1)NC(=O)[C@H](CCCCN)NC(=O)[C@@H](N)C(C)C)C(=O)N[C@@H](Cc1ccc(O)cc1)C(=O)N[C@H](C(=O)N[C@@H](CO)C(=O)NCC(=O)N[C@@H](CCCCN)C(=O)N[C@@H](C)C(=O)N[C@@H](CCCNC(=N)N)C(=O)NCC(=O)N[C@@H](Cc1c[nH]c2ccccc12)C(=O)N[C@@H](Cc1ccccc1)C(=O)O)C(C)C [Vif25-39]	0.6		DNA damage in non-irradiated SupT1 cells (comet assay) (SupT1 cells): did not induce any damage; DNA damage in non-irradiated H9 cells (comet assay) (H9 cells): did not induce any damage
CC[C@H](C)[C@H](N)C(=O)N[C@@H](Cc1c[nH]cn1)C(=O)N[C@@H](CC(C)C)C(=O)N[C@@H](Cc1ccc(O)cc1)C(=O)N[C@@H](Cc1ccc(O)cc1)C(=O)N[C@@H](Cc1ccccc1)C(=O)N[C@@H](CC(=O)O)C(=O)N[C@@H](CS)C(=O)N[C@@H](Cc1ccccc1)C(=O)O [Vif107-115] (H-IHLYYFDCF-OH)			DNA damage in non-irradiated SupT1 cells (comet assay) (SupT1 cells): did not induce any damage; DNA damage in non-irradiated H9 cells (comet assay) (H9 cells): did not induce any damage; Ki (A3G): ~1.71 µM
CSCC[C@H](NC(=O)[C@H](Cc1c[nH]cn1)NC(=O)[C@H](Cc1c[nH]cn1)NC(=O)[C@H](C)NC(=O)[C@@H](N)C(C)C)C(=O)N[C@@H](Cc1ccc(O)cc1)C(=O)N[C@H](C(=O)N[C@@H](CO)C(=O)NCC(=O)N[C@@H](CCCCN)C(=O)N[C@@H](C)C(=O)N[C@@H](CCCNC(=N)N)C(=O)NCC(=O)N[C@@H](Cc1c[nH]c2ccccc12)C(=O)N[C@@H](Cc1ccccc1)C(=O)O)C(C)C [Vif 25-39 (26A)]	8		
CSCC[C@H](NC(=O)[C@H](C)NC(=O)[C@H](C)NC(=O)[C@H](C)NC(=O)[C@@H](N)C(C)C)C(=O)N[C@@H](Cc1ccc(O)cc1)C(=O)N[C@H](C(=O)N[C@@H](CO)C(=O)NCC(=O)N[C@@H](CCCCN)C(=O)N[C@@H](C)C(=O)N[C@@H](CCCNC(=N)N)C(=O)NCC(=O)N[C@@H](Cc1c[nH]c2ccccc12)C(=O)N[C@@H](Cc1ccccc1)C(=O)O)C(C)C [Vif 25-39 (26AAA28)] (H-VAAAMYVSGKARGWF-OH)	10		
CSCC[C@H](NC(=O)[C@H](C)NC(=O)[C@H](C)NC(=O)[C@H](CCCCN)NC(=O)[C@@H](N)C(C)C)C(=O)N[C@@H](Cc1ccc(O)cc1)C(=O)N[C@H](C(=O)N[C@@H](CO)C(=O)NCC(=O)N[C@@H](CCCCN)C(=O)N[C@@H](C)C(=O)N[C@@H](CCCNC(=N)N)C(=O)NCC(=O)N[C@@H](Cc1c[nH]c2ccccc12)C(=O)N[C@@H](Cc1ccccc1)C(=O)O)C(C)C [Vif 25-39 (27AA28)] (H-VKAAMYVSGKARGWF-OH)	4.5		
Vif25-36 (peptide)		50	
Vif25-39 (peptide)		0.6	
Vif26-39 (peptide)		80	
Vif105-119 (peptide)		0.1	
Vif 25-39 (26A) (peptide)		8	
Vif 25-39 (26AAA28) (peptide)		10	
Vif 25-39 (27AA28) (peptide)		4.5	
RMHNDTWVLLNQRRG [A3G226-240]		60	
ARLYYFWDT [A3F304-312]		8	
IHLYYFDCF [Vif107-115]			IC50 of inhibition of ssDNA deamination by purified A3G [2]: 0.1 µM
RLYYFWD [A3F305-311]		1	
WVRGRHETYLCYEVE [A3G211-225]		10	
